# Assay results of several laboratories.
# Protocols differ between the studies behind these lines.
# Cell line: HeLa
# Read-out: cell growth or viability
SMILES,method,time,CC50
Cc1ccn2c(C(=O)N3CCN(Cc4cn(-c5ccc(Br)cc5)nn4)CC3)c(C)nc2c1,resazurin,,> 100 µM
CCOP(=O)(OCC)[C@@H]1C[C@@H](n2cc(Cn3cnc4c(N)ncnc43)nn2)ON1C (racemic),,72 h,> 250 µM
COC(=O)[C@@H]1Cc2c([nH]c3ccccc23)[C@@H](c2ccc3c(c2)OCO3)N1,MTT,48 h,10 µg/mL
CCOP(=O)(OCC)[C@@H]1C[C@@H](n2cc(C(=O)OC)nn2)ON1C (relative stereo),,72 h,> 250 µM
CN1CC[C@H](c2c(O)cc(O)c3c(=O)cc(-c4ccccc4Cl)oc23)[C@H](O)C1,MTT,72 h,0.12 µM
Cc1nc2ccc(Cl)cn2c1C(=O)N1CCN(Cc2cn(-c3ccccc3F)nn2)CC1,resazurin,,> 100 µM
COC(=O)c1ccnc(C(=O)OC)c1,,,> 1000 µM
Cc1nc2ccc(Cl)cn2c1C(=O)N1CCN(Cc2cn(-c3ccc(F)c(Cl)c3)nn2)CC1,resazurin,,> 100 µM
COCCN1CCN(c2nc(SCCc3ccccc3)c(C#N)c3c2COC(C)(C)C3)CC1,,,< 50 µM
CSSc1ccccc1C(=O)O,MTT,48 h,409 µM
O=C(O)c1ccc(O)c2ncccc12,,,> 1000 µM
O=[N+]([O-])c1ccc(-c2nc3cccc(O)c3[nH]2)o1,resazurin,72 h,20 µM
CCOP(=O)(OCC)[C@@H]1C[C@H](n2cc(Cn3cc(C)c(=O)[nH]c3=O)nn2)ON1C (racemic),,72 h,> 250 µM
Cc1nc2ccc(Cl)cn2c1C(=O)N1CCN(Cc2cn(-c3ccc(Br)cc3)nn2)CC1,resazurin,,> 100 µM
CCOP(=O)(OCC)[C@@H]1C[C@@H](n2cc(-c3nccn3C)nn2)ON1C,,72 h,> 250 µM
Cc1nc2ccc(Cl)cn2c1C(=O)N1CCN(Cc2cn(-c3ccccc3Cl)nn2)CC1,resazurin,,> 100 µM
